Measurements reported in ChEMBL document CHEMBL4130533, “Cytotoxic Cardiac Glycoside Constituents of Vallaris glabra Leaves” (J Nat Prod, 2017).

What was measured:
HT-29 = assay: Antiproliferative activity against human HT-29 cells by MTT assay; assay type: functional, cell-based
Summary of the method: (§1)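 Antiproliferative MTT (microculture tetrazolium) assay run by a previously reported protocol, giving IC50 values. Cell lines came from ATCC: HeLaS3 cervix adenocarcinoma (CCL-2.2), A549 lung carcinoma (CCL-185), HT-29 colorectal adenocarcinoma (HTB-38), and nontumorigenic normal African green monkey kidney Vero (CCL-81).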

A549 = assay: Antiproliferative activity against human A549 cells by MTT assay; assay type: functional, cell-based; summary of the method: as §1
HeLa S3 = assay: Antiproliferative activity against human HeLaS3 cells by MTT assay; assay type: functional, cell-based; summary of the method: as §1
Vero = assay: Antiproliferative activity against African green monkey Vero cells by MTT assay; assay type: cell-based; details: Chlorocebus sabaeus; summary of the method: as §1

| SMILES | IC50 (HT-29) | IC50 (A549) | IC50 (HeLa S3) | IC50 (Vero) |
| --- | --- | --- | --- | --- |
| CO[C@@H]1[C@@H](O)[C@H](C)O[C@@H](O[C@H]2CC[C@@]3(C)[C@H](CC[C@@H]4[C@@H]3CC[C@]3(C)[C@@H](C5=CC(=O)OC5)[C@@H](OC(C)=O)C[C@]43O)C2)[C@@H]1OC(C)=O | 100 nM | 500 nM | 40 nM | 200 nM |
| CO[C@H]1[C@@H](O)[C@H](O[C@H]2CC[C@@]3(C)[C@H](CC[C@@H]4[C@@H]3CC[C@]3(C)[C@@H](C5=CC(=O)OC5)[C@@H](OC(C)=O)C[C@]43O)C2)O[C@@H](C)[C@@H]1O[C@@H]1O[C@H](CO[C@@H]2O[C@H](CO)[C@@H](O)[C@H](O)[C@H]2O)[C@@H](O)[C@H](O)[C@H]1O | 1400 nM | 600 nM | 400 nM | 4800 nM |
| CO[C@H]1[C@@H](O)[C@H](O[C@H]2CC[C@@]3(C)[C@H](CC[C@@H]4[C@@H]3CC[C@]3(C)[C@@H](C5=CC(=O)OC5)[C@@H](OC(C)=O)C[C@]43O)C2)O[C@@H](C)[C@@H]1O[C@@H]1O[C@H](CO)[C@@H](O)[C@H](O)[C@H]1O | 200 nM | 100 nM | 200 nM | 700 nM |
| CO[C@@H]1[C@@H](O)[C@H](O[C@H]2CC[C@@]3(C)[C@H](CC[C@@H]4[C@@H]3CC[C@]3(C)[C@@H](C5=CC(=O)OC5)[C@@H](OC(C)=O)C[C@]43O)C2)O[C@@H](C)[C@@H]1O[C@@H]1O[C@H](CO)[C@@H](O)[C@H](O)[C@H]1O | 200 nM | 100 nM | 100 nM | 600 nM |
| CO[C@@H]1[C@@H](O[C@@H]2O[C@H](CO[C@@H]3O[C@H](CO)[C@@H](O)[C@H](O)[C@H]3O)[C@@H](O)[C@H](O)[C@H]2O)[C@H](C)O[C@@H](O[C@H]2CC[C@@]3(C)[C@H](CC[C@@H]4[C@@H]3CC[C@]3(C)[C@@H](C5=CC(=O)OC5)[C@@H](OC(C)=O)C[C@]43O)C2)[C@@H]1OC(C)=O | 5000 nM | 2100 nM | 1600 nM | > 10000 nM |
| CO[C@@H]1[C@@H](O)[C@H](O[C@H]2CC[C@@]3(C)[C@H](CC[C@@H]4[C@@H]3CC[C@]3(C)[C@@H](C5=CC(=O)OC5)[C@@H](OC(C)=O)C[C@]43O)C2)O[C@@H](C)[C@@H]1O[C@@H]1O[C@H](CO[C@@H]2O[C@H](CO)[C@@H](O)[C@H](O)[C@H]2O)[C@@H](O)[C@H](O)[C@H]1O | 1600 nM | 1200 nM | 500 nM | 6900 nM |
| CO[C@H]1[C@@H](O[C@@H]2O[C@H](CO)[C@@H](O)[C@H](O)[C@H]2O)[C@H](C)O[C@@H](O[C@H]2CC[C@@]3(C)[C@H](CC[C@@H]4[C@@H]3CC[C@]3(C)[C@@H](C5=CC(=O)OC5)[C@@H](OC(C)=O)C[C@]43O)C2)[C@@H]1OC(C)=O | 600 nM | 600 nM | 400 nM | 2200 nM |
| CO[C@H]1[C@@H](O)[C@H](C)O[C@@H](O[C@H]2CC[C@@]3(C)[C@H](CC[C@@H]4[C@@H]3CC[C@]3(C)[C@@H](C5=CC(=O)OC5)[C@@H](OC(C)=O)C[C@]43O)C2)[C@@H]1OC(C)=O | 100 nM | 30 nM | 100 nM | 300 nM |
| CO[C@@H]1[C@@H](O)[C@H](O[C@H]2CC[C@@]3(C)[C@H](CC[C@@H]4[C@@H]3CC[C@]3(C)C(C5=CC(=O)OC5)=CC[C@]43O)C2)O[C@@H](C)[C@@H]1O[C@@H]1O[C@H](CO)[C@@H](O)[C@H](O)[C@H]1O | 1900 nM | 1600 nM | 700 nM | 6200 nM |
| CO[C@H]1[C@@H](O)[C@H](O[C@H]2CC[C@@]3(C)[C@H](CC[C@@H]4[C@@H]3CC[C@]3(C)C(C5=CC(=O)OC5)=CC[C@]43O)C2)O[C@@H](C)[C@@H]1O[C@@H]1O[C@H](CO)[C@@H](O)[C@H](O)[C@H]1O | 800 nM | 300 nM | 700 nM | 2500 nM |
| CO[C@@H]1[C@@H](O[C@@H]2O[C@H](CO)[C@@H](O)[C@H](O)[C@H]2O)[C@H](C)O[C@@H](O[C@H]2CC[C@@]3(C)[C@H](CC[C@@H]4[C@@H]3CC[C@]3(C)C(C5=CC(=O)OC5)=CC[C@]43O)C2)[C@@H]1OC(C)=O | > 10000 nM | > 10000 nM | > 10000 nM | > 10000 nM |
| CO[C@@H]1[C@@H](O)[C@H](O[C@H]2CC[C@@]3(C)[C@H](CC[C@@H]4[C@@H]3CC[C@]3(C)[C@@H](C5=CC(=O)OC5)[C@@H](O)C[C@]43O)C2)O[C@@H](C)[C@@H]1O[C@@H]1O[C@H](CO)[C@@H](O)[C@H](O)[C@H]1O | 6400 nM | 3800 nM | 6800 nM | > 10000 nM |
| CO[C@@H]1[C@@H](O[C@@H]2O[C@H](CO)[C@@H](O)[C@H](O)[C@H]2O)[C@H](C)O[C@@H](O[C@H]2CC[C@@]3(C)[C@H](CC[C@@H]4[C@@H]3CC[C@]3(C)[C@@H](C5=CC(=O)OC5)[C@@H](OC(C)=O)C[C@]43O)C2)[C@@H]1OC(C)=O | 1900 nM | 1500 nM | 1400 nM | 5800 nM |
| COc1cccc2c1C(=O)c1c(O)c3c(c(O)c1C2=O)C[C@@](O)(C(=O)CO)C[C@@H]3O[C@H]1C[C@H](N)[C@H](O)[C@H](C)O1 [DOXORUBICIN] | 400 nM | 5000 nM | < 100 nM | 6600 nM |
| COc1cc([C@@H]2c3cc4c(cc3[C@@H](O[C@@H]3O[C@@H]5CO[C@@H](C)O[C@H]5[C@H](O)[C@H]3O)[C@H]3COC(=O)[C@H]23)OCO4)cc(OC)c1O [ETOPOSIDE] | 7600 nM | > 10000 nM | 500 nM | > 10000 nM |
